Compound activity as filed in PubChem BioAssay.
The list is not random: actives were taken first. Their share in the collection is about 2.1%.
RanGTP-Impb inh = inhibitors of RanGTP-importin-beta interaction, primary screen, biochemical, FRET, CFP-Ran, YFP-importin-beta, homogeneous; cell-free CFP-Ran/YFP-importin-beta FRET ratio; inhibition, % (no concentration beside the values); 1.1% of 300,000 active;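 active = more than half of the replicate wells show a fall in the fluorescence ratio signal beyond about 16%, limit read from the data, passing the limit was not always enough; inconclusive = exactly half of the replicate wells pass the set limit; inactive = fewer than half of replicates pass the limit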;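 note: 0% = DMSO wells and 100% = Ran loaded with GDP instead of GTP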
Runt-SMMHC FRET = inhibitors of RUNX1 Runt–CBFb-SMMHC binding, primary screen, biochemical, FRET, Cerulean-Runt, Venus-CBFb-SMMHC, uHTS; Cerulean-Runt/Venus-CBFb-SMMHC FRET ratio 530/480, 1 h; inhibition, % at 20 µM; AID 1434, 2008; 0.74% of 220,000 active;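 active = mean inhibition across duplicate retests at 20 µM reaching about 50%, limit read from the data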;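 note: 0% = DMSO wells and 100% = wells with excess untagged CBFb-SMMHC; inhibitors lower the FRET ratio by blocking Runt binding to CBFb-SMMHC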
Target sequence (Q01196 whole entry, looked up): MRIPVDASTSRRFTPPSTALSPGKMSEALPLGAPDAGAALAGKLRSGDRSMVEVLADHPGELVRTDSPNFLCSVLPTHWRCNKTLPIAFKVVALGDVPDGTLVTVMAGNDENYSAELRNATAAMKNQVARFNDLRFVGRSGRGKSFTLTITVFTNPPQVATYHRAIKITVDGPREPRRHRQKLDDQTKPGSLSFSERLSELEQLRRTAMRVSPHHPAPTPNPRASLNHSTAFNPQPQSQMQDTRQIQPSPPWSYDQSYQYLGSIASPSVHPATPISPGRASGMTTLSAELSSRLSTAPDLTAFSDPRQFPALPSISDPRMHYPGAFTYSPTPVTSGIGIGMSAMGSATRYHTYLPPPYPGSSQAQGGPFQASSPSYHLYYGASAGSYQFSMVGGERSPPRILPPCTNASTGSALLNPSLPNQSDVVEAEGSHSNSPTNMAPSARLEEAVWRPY
Target sequence (Q13951 whole entry, looked up): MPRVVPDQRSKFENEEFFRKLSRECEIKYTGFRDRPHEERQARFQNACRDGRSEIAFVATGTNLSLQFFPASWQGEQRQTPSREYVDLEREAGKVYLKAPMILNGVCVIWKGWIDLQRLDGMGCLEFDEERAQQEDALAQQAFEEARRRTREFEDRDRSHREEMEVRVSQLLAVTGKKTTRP
FAS TE block = FAS thioesterase domain inhibitors, primary screen, biochemical, fluorescence intensity, uHTS; Fatty acid synthase (Homo sapiens), P49327; recombinant FAS-TE, OMFH fluorogenic substrate, fluorescence endpoint; inhibition, % at 15 µM; 0.67% of 360,000 active;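 active = compounds whose normalised, plate-corrected inhibition of enzyme fluorescence in the single-dose primary screen is 50% or more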;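 note: 0% = DMSO with enzyme and 100% = substrate without enzyme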
Calpain2 inh = inhibitors of pig calpain II, primary screen, biochemical, fluorogenic peptide substrate, 1536-well | purified calpain II, 30 min | inhibition, % at 16 µM | 0.37% of 220,000 active;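 active = inhibition above about 50%, limit read from the data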
Runt-CBFb FRET = inhibitors of RUNX1 Runt–CBFb binding, primary screen, biochemical, FRET, Cerulean-Runt, Venus-CBFb, uHTS; Runt-related transcription factor 1 (Homo sapiens) + Core-binding factor subunit beta …; Cerulean-Runt/Venus-CBFb FRET ratio 530/480, 1 h; inhibition, % at 20 µM; 0.46% of 220,000 active; AID 1496, 2009;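 active = inhibition over about 50% at 20 µM in the single-dose screen, limit read from the data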;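 note: 0% = DMSO wells and 100% = excess unlabeled CBFb competitor control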
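Assay system: Cerulean-Runt domain / Medium: Tris 50 mM pH 7.5, KCl, K2SO4, 0.01% BSA / Timing: protein complex preformed 1 h, compound exposure 1 h, room temperature, dark / Measured by: FRET, excitation 422 nm, emission at 530 and 480 nm / Evaluation: loss of energy transfer signal / Control set: 5 µM unlabeled CBFb as full-inhibition high control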
FAS-TE inh conf = FAS thioesterase domain inhibitors, confirmation, biochemical, fluorescence intensity, single concentration; AID 624325, 2012; recombinant FAS-TE, OMFH fluorogenic substrate; shares compounds with FAS TE block; inhibition, % at 15 µM; 45% of 2,300 active;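 active = compounds inhibiting the enzyme by at least 50% at 15 µM in any one of the replicates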;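 note: 0% = enzyme with DMSO only and 100% = wells lacking enzyme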
An asterisk follows results filed as active; ? = inconclusive; nt = no result shown.

SMILES | RanGTP-Impb inh | Runt-SMMHC FRET | FAS TE block | Calpain2 inh | Runt-CBFb FRET | FAS-TE inh conf
CCCC(C)C(=O)Nc1cc([N+](=O)[O-])ccc1Cl (stereo unspecified) | -3 | 4 | 52* | -1 | 5 | 64*
CCOC1=C2CN(S(=O)(=O)c3ccc(C)cc3)[C@H](c3cccc(Cl)c3)C[C@H]2[C@H]2C(=O)N(c3ccccc3)C(=O)[C@H]2C1 | nt | nt | 81* | nt | nt | 19
CCOC1=C2[C@@H](CN(S(=O)(=O)c3ccc(C)cc3)[C@H]2c2ccc(CC)cc2)[C@H]2C(=O)N(c3ccccc3)C(=O)[C@H]2C1 | nt | nt | 50* | nt | nt | 10
FC(F)(F)c1cc(-c2ccco2)nc(NCc2ccccc2)n1 | 2 | -4 | 22 | -42 | 1 | nt
NC(=O)COc1ccc(/C=N\NC(=O)c2ccc(-c3ccccc3)cc2)cc1 | 1 | nt | -3 | nt | nt | nt
O=C(NCCc1ccccc1)C1CCN(Cc2cccc3ccccc23)CC1 | 7 | nt | 2 | nt | nt | nt
C[C@@H]1CCCCO[C@H](CN(C)C(=O)Cc2ccccc2)[C@@H](C)CN([C@H](C)CO)C(=O)c2cc(NC(=O)Nc3ccccc3)ccc2O1 | nt | nt | 6 | nt | nt | nt
CCN(C[C@H]1N[C@@](Cc2ccccc2)(C(=O)OC)[C@H]2C(=O)N(Cc3ccccc3)C(=O)[C@@H]12)C(=O)Nc1ccc(Cl)cc1 | nt | nt | 60* | nt | nt | 36
CC(=O)Nc1ccc(S(=O)(=O)NCCC(=O)Nc2cc(C)ccn2)cc1 | 0 | nt | -5 | nt | nt | nt
Cc1nn(Cc2ccc([N+](=O)[O-])cc2)c(=O)n1-c1cccc(Cl)c1 | 20* | -2 | 66* | -1 | 3 | 75*
CCn1cc(C(=O)NCCC2=CCCCC2)c(=O)c2cc(S(=O)(=O)N(C)C)ccc21 | -3 | -8 | 80* | 5 | nt | 82*
N#Cc1cc(-c2ccccc2)cn(Cc2c(Cl)cccc2Cl)c1=O | ? | -1 | 62* | -245 | 2 | 25*
CCCCCOC(=O)C1=C(C)NC(=O)NC1c1ccc([N+](=O)[O-])cc1 (stereo unspecified) | 3 | nt | 58* | nt | nt | 57*
O=C(O)c1cc(-c2ccc(/C=N/NC(=S)Nc3ccccc3)o2)ccc1Cl | -1 | 18 | 50* | -33 | 43 | 55*
O=C(CCC(=O)N1CCSc2ccccc21)NCc1ccccc1 | ? | nt | 0 | nt | nt | nt
COC(=O)[C@]1(Cc2ccccc2)N[C@H](CN(C)C(=O)Nc2ccc(C(F)(F)F)cc2)[C@@H]2C(=O)N(Cc3ccccc3)C(=O)[C@@H]21 | nt | nt | 63* | nt | nt | 35
Cc1onc(-c2ccccc2)c1-c1nnc(CN2CCN(S(=O)(=O)c3ccccc3F)CC2)o1 | nt | nt | 14 | nt | nt | nt
CN1CCN(c2ccc(NC(=O)c3cc([N+](=O)[O-])ccc3N3CCOCC3)cc2)CC1 | 6 | nt | 0 | nt | nt | nt
CC#CCN1c2ccccc2[C@]23C[C@@H](C(=O)OC)N(C(=O)c4cc(C)oc4C)C2=NC(C(=O)OC)=C(C(=O)OC)[C@H]13 | 3 | 1 | 59* | -63 | -2 | 19
CCCn1c(CCC(=O)O)nc2cc(S(N)(=O)=O)ccc21 | 1 | 1 | -3 | 2 | 2 | nt
O=C(Nn1c(-c2ccncc2)nc2ccccc2c1=O)c1ccc(Br)cc1 | 1 | -1 | -6 | -5 | 0 | nt
C[C@@H]1CCC2[C@](C)(CO)[C@@H](O)CC[C@]2(C)[C@@]12CC[C@@](CO)(CC(=O)O)O2 (stereo partly specified) | -1 | nt | -5 | nt | nt | nt
N#Cc1ccc(Oc2ccc(-c3nc4ccccc4nc3-c3ccccc3)cc2)cc1C#N | 0 | 2 | 70* | -70 | 2 | 28
CN(C)c1ccc(C(=S)N2CCN(Cc3ccccc3)CC2)cc1 | 2 | 32 | 13 | 11 | 50 | nt
O=C(Cn1nc(-c2ccco2)ccc1=O)Nc1ccc(Cl)c(Cl)c1 | 1 | nt | 59* | nt | nt | 36*
SMILES | RanGTP-Impb inh | Runt-SMMHC FRET | FAS TE block | Calpain2 inh | Runt-CBFb FRET | FAS-TE inh conf
O=c1cc(-c2ccccc2F)nc(-c2ccccc2F)o1 | 2 | 2 | -5 | -5 | 1 | nt
COCCCNC(=O)C[C@H]1C[C@H](C(=O)N2CCOCC2)[C@@]2(CCC3CCCC3)c3[nH]c4cc(-c5ccco5)ccc4c3CCN2C1=O | nt | nt | 59* | nt | nt | 29*
CCC(CO)n1c(SCc2cc([N+](=O)[O-])cc3c2OCOC3)nc2ccccc2c1=O (stereo unspecified) | -3 | 9 | 54* | 19 | 0 | 16
CCN(CC)c1ccc(CNc2ccc3c(c2)ncn3C(C)(C)C)cc1 | -3 | nt | -8 | nt | nt | nt
COc1ccccc1NC(=O)CN1CCN(CC(=O)Nc2ccc(F)cc2)CC1 | nt | -5 | -1 | -1 | 0 | nt
CCCCOc1ccc(C2C3CN(C(=O)OCC)CC=C3C(C#N)=C(N)C2(C#N)C#N)cc1OC (stereo unspecified) | 0 | 8 | 1 | -439 | -2 | nt
CC(C)NC(=O)/C(C#N)=C/c1cccc(NC(=O)c2ccccc2Cl)c1 | -3 | 8 | -1 | 14 | 0 | nt
CCN1CCc2c(sc(NC(=O)c3ccc(C(=O)c4ccccc4)cc3)c2C(N)=O)C1 | 9 | nt | 0 | nt | nt | nt
Oc1cccc(Nc2nc(O)c(/C=C3\C=Nc4ccccc43)s2)c1 | nt | -114 | -3 | 11 | -40 | nt
C[C@@H]1CCCCO[C@@H](CN(C)Cc2ccccc2)[C@@H](C)CN([C@H](C)CO)C(=O)c2cc(NC(=O)Nc3cccc4ccccc34)ccc2O1 | nt | nt | 52* | nt | nt | 14
O=C(NNS(=O)(=O)c1ccc([N+](=O)[O-])cc1)c1ccc2ccccc2c1O | nt | nt | 63* | nt | nt | 77*
O=C1NC(Cc2ccccc2)c2nc3cc(F)c(F)cc3c(=O)n2-c2cc3ccccc3cc21 (stereo unspecified) | nt | nt | 86* | nt | nt | 14
CCOC(=O)c1sc(NC(=O)Cc2ccc(F)cc2)nc1C | 0 | 2 | -1 | -30 | -2 | nt
CC(=O)c1cccc(S(=O)(=O)Nc2c(C)nn(C)c2C)c1 | nt | nt | -6 | nt | nt | nt
COc1cccc(C2=NOC(C(=O)Nc3ccc4c(c3)OCO4)C2)c1OC (stereo unspecified) | -3 | nt | 2 | nt | nt | nt
CCS(=O)(=O)c1ncc(Cl)c(C(=O)Nc2ccccc2OC)n1 | 1 | nt | 15 | nt | nt | nt
Cc1ccc(-c2cc(C(F)F)n3ncc(C(=O)N4CCc5ccccc54)c3n2)cc1 | -2 | 3 | 52* | -35 | 0 | 5
COc1ccc(N(C)S(=O)(=O)c2cccc(C(=O)N3CCN(S(=O)(=O)c4ccc(C)cc4)CC3)c2)cc1 | -2 | nt | 52* | nt | nt | 5
